Target: T1, Protein-glutamine gamma-glutamyltransferase (Homo sapiens, UniProt P21980)
T1 sequence (P21980 whole entry): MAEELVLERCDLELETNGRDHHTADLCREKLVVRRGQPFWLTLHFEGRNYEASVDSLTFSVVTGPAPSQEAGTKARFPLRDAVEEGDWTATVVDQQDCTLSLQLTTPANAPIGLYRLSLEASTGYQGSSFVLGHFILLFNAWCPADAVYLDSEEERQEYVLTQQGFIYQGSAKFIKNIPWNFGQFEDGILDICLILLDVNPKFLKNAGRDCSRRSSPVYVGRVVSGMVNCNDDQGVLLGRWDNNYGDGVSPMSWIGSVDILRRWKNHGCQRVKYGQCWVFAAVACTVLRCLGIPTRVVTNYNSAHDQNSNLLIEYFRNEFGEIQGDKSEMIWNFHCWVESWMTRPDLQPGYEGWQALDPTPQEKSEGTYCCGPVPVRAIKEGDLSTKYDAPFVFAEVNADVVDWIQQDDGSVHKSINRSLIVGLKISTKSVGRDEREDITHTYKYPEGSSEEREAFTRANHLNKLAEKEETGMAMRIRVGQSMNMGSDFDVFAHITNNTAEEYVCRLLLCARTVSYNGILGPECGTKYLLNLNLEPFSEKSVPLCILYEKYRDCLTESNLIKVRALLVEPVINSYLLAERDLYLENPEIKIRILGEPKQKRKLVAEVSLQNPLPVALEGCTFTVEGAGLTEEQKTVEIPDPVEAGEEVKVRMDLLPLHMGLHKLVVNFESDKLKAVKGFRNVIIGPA
Assay: Irreversible inhibition of recombinant human TG2 expressed in Escherichia coli BL21 assessed as inhibition constant using AL5 as substrate by continuous chromogenic assay
Settings: not given
Method in brief: (§1)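 Human TG2 expressed and purified from E. coli BL21; AL5 (Cbz-Glu(γ-p-nitrophenyl ester)-Gly-OH) hydrolysis read at 405 nm for 20 min at 25 °C under Kitz–Wilson conditions; final 100 µM AL5, 50 mM MOPS pH 6.9, 7.5 mM CaCl2, 5 mU/mL TG2, <5% DMSO; ≥4 inhibitor levels; rate constants fitted by saturation model against [I]/α (α = 1 + [S]/KM) for kinact and KI.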

Row | Ki [µM] | Structure (SMILES)
1 | 8.8 | C=CC(=O)NCCCC[C@H](NC(=O)Cc1ccccc1C)C(=O)N1CCN(C(=O)[C@H](Cc2ccccc2)NC(=O)c2cccc3ccccc23)CC1
2 | 6 | C=CC(=O)NCCCC[C@H](NC(=O)Cc1ccccc1OC)C(=O)N1CCN(C(=O)[C@H](C)NC(=O)c2cccc3ccccc23)CC1
3 | 9.5 | C=CC(=O)NCCCC[C@H](NC(=O)Cc1ccccc1C)C(=O)N1CCN(C(=O)[C@H](C)NC(=O)c2cccc3ccccc23)CC1
4 | 2.1 | C=CC(=O)NCCCC[C@H](NC(=O)OCc1ccccc1)C(=O)N1CCN(C(=O)[C@H](Cc2ccccc2)NC(=O)c2cccc3ccccc23)CC1
5 | 1.3 | C=CC(=O)NCCCC[C@H](NC(=O)OCc1ccccc1)C(=O)N1CCN(C(=O)[C@H](NC(=O)c2cccc3ccccc23)C(C)C)CC1
6 | 1.3 | C=CC(=O)NCCCC[C@H](NC(=O)Cc1ccccc1Br)C(=O)N1CCN(C(=O)[C@H](Cc2ccccc2)NC(=O)c2cccc3ccccc23)CC1
7 | 12.8 | C=CC(=O)NCCCC[C@H](NC(=O)OCc1ccccc1)C(=O)N1CCN(C(=O)[C@H](CC(C)C)NC(=O)c2cccc3ccccc23)CC1
8 | 5.1 | C=CC(=O)NCCCC[C@H](NC(=O)OCc1ccccc1)C(=O)N[C@H](C(=O)N1CCN(C(=O)c2cccc3ccccc23)CC1)C(C)C
9 | 14.9 | C=CC(=O)NCCCC[C@H](NC(=O)Cc1ccccc1C)C(=O)N1CCN(C(=O)[C@@H](C)NC(=O)c2cccc3ccccc23)CC1
10 | 3.3 | C=CC(=O)NCCCC[C@H](NC(=O)Cc1ccccc1F)C(=O)N1CCN(C(=O)[C@H](C)NC(=O)c2cccc3ccccc23)CC1
11 | 8.1 | C=CC(=O)NCCCC[C@H](NC(=O)OCc1ccccc1)C(=O)N1CCN(C(=O)[C@@H](NC(=O)c2cccc3ccccc23)C(C)CC)CC1 (stereo partly specified)
12 | 5.1 | C=CC(=O)NCCCC[C@H](NC(=O)Cc1ccc(F)cc1F)C(=O)N1CCN(C(=O)[C@H](C)NC(=O)c2cccc3ccccc23)CC1
13 | 0.3 | C=CC(=O)NCCCC[C@H](NC(=O)OCc1ccccc1)C(=O)N1CCN(C(=O)CNC(=O)c2cccc3ccccc23)CC1
14 | 3.4 | C=CC(=O)NCCCC[C@H](NC(=O)OCc1ccccc1)C(=O)N[C@@H](C(=O)N1CCN(C(=O)c2cccc3ccccc23)CC1)C(C)C

Target: T2, Protein-glutamine gamma-glutamyltransferase (Homo sapiens) (UniProt P21980)
T2 sequence (whole entry): T1 sequence (P21980 whole entry)
Assay: Irreversible inhibition of recombinant human TG2 expressed in Escherichia coli BL21 assessed as Kinact using AL5 as substrate by continuous chromogenic assay
Settings: not given
Method in brief: as §1

Row | Kinact [min⁻¹] | Structure (SMILES)
15 | 1.51 | C=CC(=O)NCCCC[C@H](NC(=O)Cc1ccccc1C)C(=O)N1CCN(C(=O)[C@H](Cc2ccccc2)NC(=O)c2cccc3ccccc23)CC1
16 | 1.52 | C=CC(=O)NCCCC[C@H](NC(=O)Cc1ccccc1OC)C(=O)N1CCN(C(=O)[C@H](C)NC(=O)c2cccc3ccccc23)CC1
17 | 3.95 | C=CC(=O)NCCCC[C@H](NC(=O)Cc1ccccc1C)C(=O)N1CCN(C(=O)[C@H](C)NC(=O)c2cccc3ccccc23)CC1
18 | 0.99 | C=CC(=O)NCCCC[C@H](NC(=O)OCc1ccccc1)C(=O)N1CCN(C(=O)[C@H](Cc2ccccc2)NC(=O)c2cccc3ccccc23)CC1
19 | 0.75 | C=CC(=O)NCCCC[C@H](NC(=O)OCc1ccccc1)C(=O)N1CCN(C(=O)[C@H](NC(=O)c2cccc3ccccc23)C(C)C)CC1
20 | 0.24 | C=CC(=O)NCCCC[C@H](NC(=O)Cc1ccccc1Br)C(=O)N1CCN(C(=O)[C@H](Cc2ccccc2)NC(=O)c2cccc3ccccc23)CC1
21 | 3.1 | C=CC(=O)NCCCC[C@H](NC(=O)OCc1ccccc1)C(=O)N1CCN(C(=O)[C@H](CC(C)C)NC(=O)c2cccc3ccccc23)CC1
22 | 0.29 | C=CC(=O)NCCCC[C@H](NC(=O)OCc1ccccc1)C(=O)N[C@H](C(=O)N1CCN(C(=O)c2cccc3ccccc23)CC1)C(C)C
23 | 5.59 | C=CC(=O)NCCCC[C@H](NC(=O)Cc1ccccc1C)C(=O)N1CCN(C(=O)[C@@H](C)NC(=O)c2cccc3ccccc23)CC1
24 | 1.68 | C=CC(=O)NCCCC[C@H](NC(=O)Cc1ccccc1F)C(=O)N1CCN(C(=O)[C@H](C)NC(=O)c2cccc3ccccc23)CC1
25 | 2.4 | C=CC(=O)NCCCC[C@H](NC(=O)OCc1ccccc1)C(=O)N1CCN(C(=O)[C@@H](NC(=O)c2cccc3ccccc23)C(C)CC)CC1 (stereo partly specified)
26 | 1.16 | C=CC(=O)NCCCC[C@H](NC(=O)Cc1ccc(F)cc1F)C(=O)N1CCN(C(=O)[C@H](C)NC(=O)c2cccc3ccccc23)CC1
27 | 0.16 | C=CC(=O)NCCCC[C@H](NC(=O)OCc1ccccc1)C(=O)N1CCN(C(=O)CNC(=O)c2cccc3ccccc23)CC1
28 | 0.22 | C=CC(=O)NCCCC[C@H](NC(=O)OCc1ccccc1)C(=O)N[C@@H](C(=O)N1CCN(C(=O)c2cccc3ccccc23)CC1)C(C)C

Target: T2, Protein-glutamine gamma-glutamyltransferase (Homo sapiens)
Assay: Irreversible inhibition of recombinant human TG2 expressed in Escherichia coli BL21 assessed as ratio of Kinact/Ki using AL5 as substrate by continuous chromogenic assay
Settings: not given
Method in brief: as §1

Row | Ratio | Structure (SMILES)
29 | 171 10^3/M/min | C=CC(=O)NCCCC[C@H](NC(=O)Cc1ccccc1C)C(=O)N1CCN(C(=O)[C@H](Cc2ccccc2)NC(=O)c2cccc3ccccc23)CC1
30 | 252 10^3/M/min | C=CC(=O)NCCCC[C@H](NC(=O)Cc1ccccc1OC)C(=O)N1CCN(C(=O)[C@H](C)NC(=O)c2cccc3ccccc23)CC1
31 | 418 10^3/M/min | C=CC(=O)NCCCC[C@H](NC(=O)Cc1ccccc1C)C(=O)N1CCN(C(=O)[C@H](C)NC(=O)c2cccc3ccccc23)CC1
32 | 470 10^3/M/min | C=CC(=O)NCCCC[C@H](NC(=O)OCc1ccccc1)C(=O)N1CCN(C(=O)[C@H](Cc2ccccc2)NC(=O)c2cccc3ccccc23)CC1
33 | 595 10^3/M/min | C=CC(=O)NCCCC[C@H](NC(=O)OCc1ccccc1)C(=O)N1CCN(C(=O)[C@H](NC(=O)c2cccc3ccccc23)C(C)C)CC1
34 | 182 10^3/M/min | C=CC(=O)NCCCC[C@H](NC(=O)Cc1ccccc1Br)C(=O)N1CCN(C(=O)[C@H](Cc2ccccc2)NC(=O)c2cccc3ccccc23)CC1
35 | 240 10^3/M/min | C=CC(=O)NCCCC[C@H](NC(=O)OCc1ccccc1)C(=O)N1CCN(C(=O)[C@H](CC(C)C)NC(=O)c2cccc3ccccc23)CC1
36 | 56 10^3/M/min | C=CC(=O)NCCCC[C@H](NC(=O)OCc1ccccc1)C(=O)N[C@H](C(=O)N1CCN(C(=O)c2cccc3ccccc23)CC1)C(C)C
37 | 374 10^3/M/min | C=CC(=O)NCCCC[C@H](NC(=O)Cc1ccccc1C)C(=O)N1CCN(C(=O)[C@@H](C)NC(=O)c2cccc3ccccc23)CC1
38 | 502 10^3/M/min | C=CC(=O)NCCCC[C@H](NC(=O)Cc1ccccc1F)C(=O)N1CCN(C(=O)[C@H](C)NC(=O)c2cccc3ccccc23)CC1
39 | 300 10^3/M/min | C=CC(=O)NCCCC[C@H](NC(=O)OCc1ccccc1)C(=O)N1CCN(C(=O)[C@@H](NC(=O)c2cccc3ccccc23)C(C)CC)CC1 (stereo partly specified)
40 | 225 10^3/M/min | C=CC(=O)NCCCC[C@H](NC(=O)Cc1ccc(F)cc1F)C(=O)N1CCN(C(=O)[C@H](C)NC(=O)c2cccc3ccccc23)CC1
41 | 513 10^3/M/min | C=CC(=O)NCCCC[C@H](NC(=O)OCc1ccccc1)C(=O)N1CCN(C(=O)CNC(=O)c2cccc3ccccc23)CC1
42 | 65 10^3/M/min | C=CC(=O)NCCCC[C@H](NC(=O)OCc1ccccc1)C(=O)N[C@@H](C(=O)N1CCN(C(=O)c2cccc3ccccc23)CC1)C(C)C

Test system: not listed separately
Assay: Apparent permeability from apical to basolateral side in MDCK-MDR1 cells
Type: ADME, cell-based, Canis lupus familiaris
Settings: dog

Row | Papp A→B [×10⁻⁶ cm/s] | Structure (SMILES)
43 | 0.55 | C=CC(=O)NCCCC[C@H](NC(=O)OCc1ccccc1)C(=O)N1CCN(C(=O)CNC(=O)c2cccc3ccccc23)CC1

Test system: not listed separately
Assay: Apparent permeability from basolateral to apical side in MDCK-MDR1 cells
Type: ADME, cell-based, Canis lupus familiaris
Settings: dog

Row | Papp B→A [×10⁻⁶ cm/s] | Structure (SMILES)
44 | 8.43 | C=CC(=O)NCCCC[C@H](NC(=O)OCc1ccccc1)C(=O)N1CCN(C(=O)CNC(=O)c2cccc3ccccc23)CC1

Test system: MDR1
Assay: Efflux ratio of apparent permeability in MDCK-MDR1 cells
Type: ADME, cell-based, Canis lupus familiaris
Settings: dog

Row | efflux ratio | Structure (SMILES)
45 | 15.5 | C=CC(=O)NCCCC[C@H](NC(=O)OCc1ccccc1)C(=O)N1CCN(C(=O)CNC(=O)c2cccc3ccccc23)CC1

Test system: not listed separately
Assay: Lipophilicity, logP of the compound
Type: physicochemical
Settings: octanol/water

Row | logP | Structure (SMILES)
46 | 2.99 | C=CC(=O)NCCCC[C@H](NC(=O)OCc1ccccc1)C(=O)N1CCN(C(=O)CNC(=O)c2cccc3ccccc23)CC1

— ChEMBL document CHEMBL5230179, “Novel irreversible peptidic inhibitors of transglutaminase 2” (RSC Med Chem, 2023)
